# Laboratory results: ChEMBL document CHEMBL4765233, “From Lead to Drug Candidate: Optimization of 3-(Phenylethynyl)-1H-pyrazolo[3,4-d]pyrimidin-4-amine Derivatives as Agents for the Treatment of Triple Negative Breast Cancer” (J Med Chem, 2016)
# Key:
# MDA-MB-231 [1] = assay: Antiproliferative activity against human MDA-MB-231 cells assessed as reduction in cell viability incubated for 72 hrs by MTT assay; format: functional, cell-based; conditions: MDA-MB-231, 72 h
# Method in brief: (§1)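 MTT viability assay. ATCC cell lines were grown in designated medium with 10% FBS at 37 °C, 5% CO2. Cells seeded at 1500−30000 per well and incubated 24 h, then exposed to compound (0−10 μg/mL) for 72 h. MTT added for 2−4 h. Formazan dissolved in DMSO (adherent) or acidified SDS overnight (suspension), absorbance read at 570 nm. Triplicates; IC50 calculated.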
# MDA-MB-435 = assay: Antiproliferative activity against human MDA-MB-435 cells assessed as reduction in cell viability incubated for 72 hrs by MTT assay; format: functional, cell-based; conditions: MDA-MB-435, 72 h; method in brief: as §1
# HepG2 = assay: Antiproliferative activity against human HepG2 cells assessed as reduction in cell viability incubated for 72 hrs by MTT assay; format: ADME, cell-based; conditions: HepG2, 72 h
# [2] = Toxicity in SCID mouse xenografted with MDA-MB-231 cells assessed as animal death at 40 mg/kg, po qd for 21 days; format: organism-based; conditions: in vivo, dose 40 mg/kg/day, time 21 day, read-out: Activity
# Method in brief: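 SCID mice aged 5–6 weeks were injected subcutaneously with 100 μL of MDA-MB-231 cells resuspended at 5 × 10^7 per mL. When tumours reached 150–200 mm3, mice were randomised into groups of 3 or 6. Dosing was oral and daily, in sterile water with 25% PEG400 plus 5% DMSO. Side effects were checked daily and body weight every 3 days.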
# MDA-MB-231 [3] = assay: Antitumor activity against human MDA-MB-231 cells xenografted in SCID mouse assessed as tumor growth inhibition at 40 mg/kg, po qd for 21 days and measured every 3 days; format: functional; conditions: MDA-MB-231, po, 504 h, time 21 day
# Method in brief: (§2)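 SCID mice (5−6 weeks) injected subcutaneously with 100 μL of cells at 5 × 10^7/mL. At 150−200 mm3 mice randomized, 6 per group. Oral compounds given in water with 25% PEG400 plus 5% DMSO; paclitaxel given 10 mg/kg/week iv. Tumor volume a×b²/2 and body weight measured every 3 days. Inhibition rate (c−d)/c×100% against vehicle control.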
# [4] = Toxicity in SCID mouse xenografted with MDA-MB-231 cells assessed as change in body weight at 40 mg/kg, po qd for 21 days and measured every 3 days; format: organism-based; conditions: in vivo, 504 h, dose 40 mg/kg/day, time 21 day
# Method in brief: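 Exponential-phase cells washed and injected subcutaneously (5 × 10^6 cells in 100 μL) into 5–6-week SCID mice. At 150–200 mm3, mice randomised to groups of 6. Oral dosing daily in water with 25% PEG400 and 5% DMSO; paclitaxel 10 mg/kg weekly by tail vein. Body weight measured every 3 days and side effects checked daily.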
# MDA-MB-231 [5] = assay: Antitumor activity against human MDA-MB-231 cells xenografted in SCID mouse assessed as tumor growth inhibition at 40 mg/kg, po qd for 15 days and measured every 3 days; format: functional; conditions: MDA-MB-231, po, 360 h, time 15 day; method in brief: as §2
# [6] = Toxicity in SCID mouse xenografted with MDA-MB-231 cells assessed as change in body weight at 40 mg/kg, po qd for 15 days and measured every 3 days; format: organism-based; conditions: in vivo, 360 h, dose 40 mg/kg/day, time 15 day
# [7] = Toxicity in SCID mouse xenografted with MDA-MB-231 cells assessed as animal death at 40 mg/kg, po qd for 15 days; format: organism-based; conditions: in vivo, dose 40 mg/kg/day, time 15 day, read-out: Activity
SMILES,IC50 (MDA-MB-231 [1]),IC50 (MDA-MB-435),IC50 (HepG2),mortality at 504 h [2],inhibition in vivo at 40 mg/kg/day (MDA-MB-231 [3]),Activity [4],inhibition in vivo at 40 mg/kg/day (MDA-MB-231 [5]),Activity [6],mortality at 360 h [7]
Cc1ccc(NC(=O)c2cccc(C(F)(F)F)c2F)cc1C#Cc1nn(C2CCN(C)CC2)c2ncnc(N)c12,0.296 µM,0.273 µM,> 10 µM,,,,,,
CN1CCC(n2nc(C#Cc3cccc(NC(=O)c4cccc(C(F)(F)F)c4)c3)c3c(N)ncnc32)CC1,0.597 µM,0.14 µM,6 µM,,,,,,
Cc1ccc(NC(=O)c2cc(Cl)cc(C(F)(F)F)c2)cc1C#Cc1nn(C2CCN(C)CC2)c2ncnc(N)c12,0.085 µM,0.063 µM,2.6 µM,,,,,,
Cc1ccc(NC(=O)c2cc(C(F)(F)F)cc(C(F)(F)F)c2)cc1C#Cc1nn(C2CCN(C)CC2)c2ncnc(N)c12,0.051 µM,0.094 µM,7.1 µM,,,,,,
Cc1ccc(NC(=O)c2cccc(F)c2)cc1C#Cc1nn(C2CCN(C)CC2)c2ncnc(N)c12,0.812 µM,2.07 µM,> 10 µM,,,,,,
COc1ccc(C(=O)Nc2ccc(C)c(C#Cc3nn(C4CCN(C)CC4)c4ncnc(N)c34)c2)cc1,1.36 µM,8.9 µM,> 10 µM,,,,,,
Cc1ccc(NC(=O)c2cccc(C(C)(C)C)c2)cc1C#Cc1nn([C@H]2CC[C@H](O)CC2)c2ncnc(N)c12,0.03 µM,0.012 µM,4.4 µM,,,,,,
CN1CCC(n2nc(C#Cc3cccc(C(=O)Nc4cccc(C(F)(F)F)c4)c3)c3c(N)ncnc32)CC1,1.69 µM,0.343 µM,> 10 µM,,,,,,
CCn1nc(C#Cc2cc(C(=O)Nc3cccc(C(F)(F)F)c3)ccc2C)c2c(N)ncnc21,0.36 µM,0.238 µM,> 10 µM,,,,,,
COc1ccc(C(=O)Nc2ccc(C)c(C#Cc3nn(C4CCN(C)CC4)c4ncnc(N)c34)c2)cc1C(F)(F)F,0.024 µM,0.832 µM,2.2 µM,0%,,,,,
Cc1ccc(NC(=O)c2ccc(Cl)cc2)cc1C#Cc1nn(C2CCN(C)CC2)c2ncnc(N)c12,0.033 µM,0.111 µM,7.6 µM,0%,90.1%,-16%,,,
Cc1ccc(NC(=O)c2ccnc(C(F)(F)F)c2)cc1C#Cc1nn(C2CCN(C)CC2)c2ncnc(N)c12,0.284 µM,0.183 µM,> 10 µM,,,,,,
Cc1ccc(NC(=O)c2cnc(C(C)(C)C)s2)cc1C#Cc1nn(C[C@@H](C)CO)c2ncnc(N)c12,0.034 µM,0.073 µM,> 10 µM,,,,,,
Cc1ccc(NC(=O)c2cccc(C(F)(F)F)c2)cc1C#Cc1nn([C@@H]2CCN(C)C2)c2ncnc(N)c12,,,6.6 µM,,,,,,
Cc1ccc(NC(=O)Nc2cccc(C(F)(F)F)c2)cc1C#Cc1nn(C2CCN(C)CC2)c2ncnc(N)c12,0.515 µM,0.09 µM,> 10 µM,,,,,,
Cc1cccc(C(=O)Nc2ccc(C)c(C#Cc3nn(C4CCN(C)CC4)c4ncnc(N)c34)c2)c1,0.133 µM,0.422 µM,> 10 µM,,,,,,
Cc1ccc(NC(=O)c2cc(C(F)(F)F)ccc2F)cc1C#Cc1nn(C2CCN(C)CC2)c2ncnc(N)c12,0.201 µM,0.117 µM,2.7 µM,,,,,,
CN1CCC(n2nc(C#Cc3cccc(NC(=O)Nc4cccc(C(F)(F)F)c4)c3)c3c(N)ncnc32)CC1,1.35 µM,0.557 µM,6.2 µM,,,,,,
Cc1ccc(NC(=O)c2cccc(C(F)(F)F)c2)cc1C#Cc1nn(CC2CCN(C)CC2)c2ncnc(N)c12,,,3.2 µM,,,,,,
Cc1ccc(C(=O)Nc2cccc(C(F)(F)F)c2)cc1C#Cc1nn(CC2CCN(C)C2)c2ncnc(N)c12 (configuration not stated),0.041 µM,0.115 µM,3.5 µM,,,,,,
Cc1ccc(NC(=O)c2cccc(Cl)c2)cc1C#Cc1nn(C2CCN(C)CC2)c2ncnc(N)c12,0.06 µM,0.733 µM,9.2 µM,,,,,,
Cc1ccc(C(=O)Nc2cccc(C(F)(F)F)c2)cc1C#Cc1nn([C@@H]2CCN(C)C2)c2ncnc(N)c12,0.013 µM,0.044 µM,4.6 µM,,,,,,

SMILES,IC50 (MDA-MB-231 [1]),IC50 (MDA-MB-435),IC50 (HepG2),mortality at 504 h [2],inhibition in vivo at 40 mg/kg/day (MDA-MB-231 [3]),Activity [4],inhibition in vivo at 40 mg/kg/day (MDA-MB-231 [5]),Activity [6],mortality at 360 h [7]
CN1CCC(n2nc(C#Cc3cc(NC(=O)Nc4cccc(C(F)(F)F)c4)ccc3Cl)c3c(N)ncnc32)CC1,0.947 µM,0.334 µM,> 10 µM,,,,,,
CN1CCC(n2nc(C#Cc3cc(NC(=O)c4cccc(C(F)(F)F)c4)ccc3Cl)c3c(N)ncnc32)CC1,0.947 µM,0.195 µM,> 10 µM,,,,,,
Cc1ccc(NC(=O)c2cc(C(F)(F)F)cc(Cl)c2F)cc1C#Cc1nn(C2CCN(C)CC2)c2ncnc(N)c12,1.88 µM,3.38 µM,> 10 µM,,,,,,
Cc1ccc(NC(=O)c2cc(F)cc(C(F)(F)F)c2)cc1C#Cc1nn(C2CCN(C)CC2)c2ncnc(N)c12,0.671 µM,1.43 µM,> 10 µM,,,,,,
Cc1ccc(NC(=O)c2cccc(C(F)(F)F)c2)cc1C#Cc1nn(CC2CCN(C)C2)c2ncnc(N)c12 (configuration not stated),,,4.7 µM,,,,,,
Cc1ccc(NC(=O)c2cccc(C(C)(C)C)c2)cc1C#Cc1nn(C2CCN(C)CC2)c2ncnc(N)c12,0.059 µM,0.02 µM,> 10 µM,,,,,,
Cc1ccc(NC(=O)c2ccc(Cl)c(C(F)(F)F)c2)cc1C#Cc1nn(C[C@@H](C)CO)c2ncnc(N)c12,0.023 µM,0.319 µM,> 10 µM,,,,,,
CN1CCC(n2nc(C#Cc3cc(C(=O)Nc4cccc(C(F)(F)F)c4)ccc3Cl)c3c(N)ncnc32)CC1,0.749 µM,0.135 µM,> 10 µM,,,,,,
Cc1ccc(NC(=O)c2cncc(C(F)(F)F)c2)cc1C#Cc1nn(C2CCN(C)CC2)c2ncnc(N)c12,0.167 µM,0.065 µM,> 10 µM,,,,,,
Cc1ccc(C(=O)Nc2cccc(C(F)(F)F)c2)cc1C#Cc1nn(CC2CCN(C)CC2)c2ncnc(N)c12,0.07 µM,0.055 µM,3.1 µM,,,,,,
Cc1ccc(NC(=O)c2cc(C(C)(C)C)nn2C)cc1C#Cc1nn(C2CCN(C)CC2)c2ncnc(N)c12,0.324 µM,0.08 µM,> 10 µM,,,,,,
Cc1ccc(C(=O)Nc2cccc(C(F)(F)F)c2)cc1C#Cc1nn(C2CCN(C)CC2)c2ncnc(N)c12,0.009 µM,0.17 µM,7.7 µM,,,,91.2%,-13.2%,0%
Cc1ccc(NC(=O)c2ccc(F)c(C(F)(F)F)c2)cc1C#Cc1nn(C2CCN(C)CC2)c2ncnc(N)c12,0.523 µM,0.621 µM,> 10 µM,,,,,,
Cc1ccc(NC(=O)c2ccc(C)c(C(F)(F)F)c2)cc1C#Cc1nn(C2CCN(C)CC2)c2ncnc(N)c12,0.044 µM,0.04 µM,> 10 µM,0%,69.8%,-4.5%,,,
Cc1ccc(NC(=O)c2ccc(Cl)c(C(F)(F)F)c2)cc1C#Cc1nn(C2CCN(C)CC2)c2ncnc(N)c12,0.031 µM,0.027 µM,> 10 µM,0%,70.5%,-6.7%,,,
COc1cccc(C(=O)Nc2ccc(C)c(C#Cc3nn(C4CCN(C)CC4)c4ncnc(N)c34)c2)c1,0.101 µM,0.285 µM,> 10 µM,,,,,,
Cc1ccc(NC(=O)c2cc(C(C)(C)C)on2)cc1C#Cc1nn(C2CCN(C)CC2)c2ncnc(N)c12,0.188 µM,0.082 µM,> 10 µM,,,,,,
Cc1ccc(NC(=O)c2cccc(C(F)(F)F)n2)cc1C#Cc1nn(C2CCN(C)CC2)c2ncnc(N)c12,0.509 µM,2.47 µM,> 10 µM,,,,,,
Cc1ccc(NC(=O)c2ccc(C)c(C(F)(F)F)c2)cc1C#Cc1nn(C[C@@H](C)CO)c2ncnc(N)c12,0.048 µM,0.123 µM,8.3 µM,,,,,,
Cc1ccc(NC(=O)c2ccc(C(F)(F)F)cc2)cc1C#Cc1nn(C2CCN(C)CC2)c2ncnc(N)c12,0.854 µM,5.13 µM,> 10 µM,,,,,,
Cc1ccc(NC(=O)c2cnc(C(C)(C)C)s2)cc1C#Cc1nn(C2CCN(C)CC2)c2ncnc(N)c12,0.078 µM,0.02 µM,> 10 µM,0%,87%,-5.3%,,,
Cc1ccc(NC(=O)c2cccc(OC(F)(F)F)c2)cc1C#Cc1nn(C2CCN(C)CC2)c2ncnc(N)c12,0.075 µM,0.093 µM,> 10 µM,,,,,,
